Experimental data taken from ChEMBL document CHEMBL1764979, “Nucleoside transport inhibitors: structure-activity relationships for pyrimido[5,4-d]pyrimidine derivatives that potentiate pemetrexed cytotoxicity in the presence of α1-acid glycoprotein” (J Med Chem, 2011).
Active and inactive are the calls of the source. The calls are words filed in the database; no cut-off is given here.

What was measured:
[1] = Chemical stability of the compound; assay type: physicochemical
[2] = Aqueous solubility of the compound; assay type: physicochemical; conditions: buffer
[3] = test system: L1210; conditions: Mus musculus, at 1 µM;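 further: uptake of tritiated thymidine through ENT transporters, counted by liquid scintillation, with alpha1-acid glycoprotein added at 5 mg/ml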
[4] = Inhibition of ENT-mediated [3H]thymidine incorporation in human COR-L23 cells by liquid scintillation counting; assay type: cell-based; conditions: COR-L23, 2 h
Method in brief: (§1)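 Log-phase COR-L23 cells were seeded at 2 × 10^4/well, left overnight, PBS-washed and given serum-free medium with inhibitor. 3H-TdR was added (final 100 nM, 6.2 GBq/mmol) for 2 h at 37 °C. Cells were washed in ice-cold PBS, lysed in 0.5 M NaOH for 30 min, harvested onto glass-fibre filters with TCA/water/MeOH rinses, and scintillation counted. Mean ± SD of three independent experiments.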

[5] = test system: COR-L23; experiment: Inhibition of ENT-mediated [3H]thymidine incorporation in human COR-L23 cells at 0.1 uM by liquid scintillation counting; assay type: cell-based; method in brief: as §1
[6] = test system: COR-L23; experiment: Inhibition of ENT-mediated [3H]thymidine incorporation in human COR-L23 cells at 1 uM by liquid scintillation counting; assay type: cell-based; method in brief: as §1
[7] = test system: L1210; experiment: Inhibition of ENT-mediated [3H]thymidine incorporation in mouse L1210 cells at 1 uM by liquid scintillation counting; assay type: cell-based; conditions: in the assay text read “transport” for “incorporation”
Method in brief: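 3H-TdR transport into murine L1210 leukaemia cells with inhibitor at 1.0 μM, tested with and without AGP (5 mg/mL). Mean and SD of three independent experiments.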

[8] = test system: COR-L23; experiment: Potentiation of pemetrexed-induced growth inhibitory activity in human COR-L23 cells at 1 uM by SRB assay in presence of thymidine and hypoxanthine; assay type: functional; design: scale not given: the % may be the effect or the level left
Method in brief: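 COR-L23 cells in RPMI 1640 with 10% FCS were seeded at 1 × 10^3/well and allowed to attach overnight. They were then given pemetrexed 200 nM, ± TdR 1 μM and HPX 10 μM (1% DMSO), ± inhibitor 1 μM, for three doublings, then fixed and read by SRB. % reversal = (growth arrest with pemetrexed + TdR/HPX + inhibitor)/(growth arrest with pemetrexed alone) × 100. Three independent experiments.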

SMILES | Stability [1] | solubility [2] | inhibition [3] | IC50 [4] [nM] | inhibition [5] [%] | inhibition [6] [%] | inhibition [7] | Activity [8] [%]
CCOC(=O)[C@H](C)NC(=O)OC(C)CNc1nc(NCc2ccc(OC)c(OC)c2)c2nc(NCC(C)OC(=O)N[C@@H](C)C(=O)OCC)nc(NCc3ccc(OC)c(OC)c3)c2n1 (some centres undefined) | Unstable | Insoluble |  |  |  |  |  | 
COc1ccc(CNc2nc(NCC(C)OC(=O)CCC(=O)O)nc3c(NCc4ccc(OC)c(OC)c4)nc(NCC(C)OC(=O)CCC(=O)O)nc23)cc1OC (centres undefined) |  |  | inactive |  |  |  |  | 
COc1ccc(CNc2nc(NC[C@H](C)O)nc3c(NCc4ccc(OC)c(OC)c4)nc(NC[C@H](C)O)nc23)cc1OC |  |  |  | 31 | 68 | 93 |  | 
COc1ccc(CNc2nc(NCC(C)OC(=O)[C@@H](NC(=O)OC(C)(C)C)C(C)C)nc3c(NCc4ccc(OC)c(OC)c4)nc(NCC(C)OC(=O)[C@@H](NC(=O)OC(C)(C)C)C(C)C)nc23)cc1OC (some centres undefined) |  |  | inactive |  |  |  |  | 
COc1ccc(NC(=O)OC(C)CNc2nc(NCc3ccc(OC)c(OC)c3)c3nc(NCC(C)OC(=O)Nc4ccc(OC)cc4)nc(NCc4ccc(OC)c(OC)c4)c3n2)cc1 (centres undefined) | Stable |  |  |  |  |  |  | 
COc1ccc(CNc2nc(NCC(C)OC(=O)Nc3ccc(C(F)(F)F)cc3)nc3c(NCc4ccc(OC)c(OC)c4)nc(NCC(C)O)nc23)cc1OC (centres undefined) | Stable |  | Active | 67 | 75 | 93 | Active | >100
CCOC(=O)CNC(=O)OC(C)CNc1nc(NCc2ccc(OC)c(OC)c2)c2nc(NCC(C)OC(=O)NCC(=O)OCC)nc(NCc3ccc(OC)c(OC)c3)c2n1 (centres undefined) | Unstable |  |  |  |  |  | > 90% | 
COc1ccc(CNc2nc(NCC(C)OC(=O)[C@@H](N)C(C)C)nc3c(NCc4ccc(OC)c(OC)c4)nc(NCC(C)OC(=O)Nc4ccccc4)nc23)cc1OC (some centres undefined) |  |  |  | 44 | 68 | 92 |  | >100
COC(=O)[C@@H](NC(=O)OC(C)CNc1nc(NCc2ccc(OC)c(OC)c2)c2nc(NCC(C)O)nc(NCc3ccc(OC)c(OC)c3)c2n1)C(C)C (some centres undefined) | Unstable |  |  | 7 | 79 | 95 |  | 
COc1ccc(CNc2nc(NCC(C)OC(=O)Nc3ccccc3)nc3c(NCc4ccc(OC)c(OC)c4)nc(NCC(C)OC(=O)CCC(=O)O)nc23)cc1OC (centres undefined) | Unstable |  |  | 7 | 75 | 94 |  | >100
COc1ccc(CNc2nc(NCC(C)OC(=O)CCC(=O)O)nc3c(NCc4ccc(OC)c(OC)c4)nc(NCC(C)O)nc23)cc1OC (centres undefined) |  |  | Active |  |  |  |  | 
COc1ccc(CNc2nc(NCC(C)O)nc3c(NCc4ccc(OC)c(OC)c4)nc(NCC(C)O)nc23)cc1OC (centres undefined) | Stable |  | Active | 26 | 66 | 90 | > 90% | >100
COc1ccc(CNc2nc(NCC(C)OC(=O)Nc3ccccc3)nc3c(NCc4ccc(OC)c(OC)c4)nc(NCC(C)O)nc23)cc1OC (centres undefined) | Stable |  | Active | 8 | 81 | 97 | Active | >100
CCOC(=O)[C@H](C)NC(=O)OC(C)CNc1nc(NCc2ccc(OC)c(OC)c2)c2nc(NCC(C)O)nc(NCc3ccc(OC)c(OC)c3)c2n1 (some centres undefined) | Unstable |  |  | 435 | 39 | 68 |  | 
COc1ccc(CNc2nc(NCC(C)OC(=O)Nc3ccc([N+](=O)[O-])cc3)nc3c(NCc4ccc(OC)c(OC)c4)nc(NCC(C)O)nc23)cc1OC (centres undefined) | Stable |  | Active | 60 | 84 | 96 | Active | >100
COc1ccc(CNc2nc(NCC(C)OC(=O)[C@@H](NC(=O)OC(C)(C)C)C(C)C)nc3c(NCc4ccc(OC)c(OC)c4)nc(NCC(C)O)nc23)cc1OC (some centres undefined) |  |  | inactive |  |  |  |  | 
OCCN(CCO)c1nc(N2CCCCC2)c2nc(N(CCO)CCO)nc(N3CCCCC3)c2n1 [DIPYRIDAMOLE] |  |  |  | 15 | 78 | 96 |  | >100
COc1ccc(CNc2nc(NCC(C)OP(=O)(O)O)nc3c(NCc4ccc(OC)c(OC)c4)nc(NCC(C)OC(=O)Nc4ccccc4)nc23)cc1OC (centres undefined) | Unstable |  |  | 218 | 53 | 75 |  | 
COc1ccc(CNc2nc(NCC(C)OC(=O)Nc3ccc(C(F)(F)F)cc3)nc3c(NCc4ccc(OC)c(OC)c4)nc(NCC(C)OC(=O)Nc4ccc(C(F)(F)F)cc4)nc23)cc1OC (centres undefined) | Stable |  |  |  |  |  | inactive | 
CCOC(=O)[C@H](Cc1ccccc1)NC(=O)OC(C)CNc1nc(NCc2ccc(OC)c(OC)c2)c2nc(NCC(C)O)nc(NCc3ccc(OC)c(OC)c3)c2n1 (some centres undefined) | Unstable |  |  |  |  |  |  | 
COc1ccc(NC(=O)OC(C)CNc2nc(NCc3ccc(OC)c(OC)c3)c3nc(NCC(C)O)nc(NCc4ccc(OC)c(OC)c4)c3n2)cc1 (centres undefined) | Stable |  |  | 4 | 84 | 98 |  | >100
COc1ccc(CNc2nc(NCC(C)OC(=O)Nc3ccc([N+](=O)[O-])cc3)nc3c(NCc4ccc(OC)c(OC)c4)nc(NCC(C)OC(=O)Nc4ccc([N+](=O)[O-])cc4)nc23)cc1OC (centres undefined) | Stable |  |  |  |  |  | inactive | 
C=CCOc1ccc(CNc2nc(NCC(C)O)nc3c(NCc4ccc(OC)c(OC)c4)nc(NCC(C)O)nc23)cc1OC (centres undefined) |  |  |  | 14 | 81 | 96 |  | 
COc1ccc(CNc2nc(NCC(C)OC(=O)[C@@H](N)C(C)C)nc3c(NCc4ccc(OC)c(OC)c4)nc(NCC(C)OC(=O)[C@@H](N)C(C)C)nc23)cc1OC.Cl.Cl (some centres undefined) |  |  | Active | 70 | 59 | 87 |  | >100
COc1ccc(CNc2nc(NCC(C)OC(=O)Nc3ccccc3)nc3c(NCc4ccc(OC)c(OC)c4)nc(NCC(O)CO)nc23)cc1OC (centres undefined) |  |  |  | 10 | 69 | 91 |  | >100
COc1ccc(CNc2nc(NCC(C)OC(=O)Nc3ccccc3)nc3c(NCc4ccc(OCCN5CCOCC5)c(OC)c4)nc(NCC(C)O)nc23)cc1OC (centres undefined) |  |  |  | 22 | 80 | 97 |  | >100
COc1ccc(CNc2nc(NCC(C)OC(=O)Nc3ccccc3)nc3c(NCc4ccc(OC)c(OC)c4)nc(NCC(C)OC(=O)Nc4ccccc4)nc23)cc1OC (centres undefined) | Stable |  |  |  |  |  |  | 
CCOC(=O)CNC(=O)OC(C)CNc1nc(NCc2ccc(OC)c(OC)c2)c2nc(NCC(C)O)nc(NCc3ccc(OC)c(OC)c3)c2n1 (centres undefined) | Unstable |  | Active | 59 | 85 | 94 | > 90% | 
COc1ccc(CNc2nc(NCC(C)OC(=O)[C@@H](N)C(C)C)nc3c(NCc4ccc(OC)c(OC)c4)nc(NCC(C)O)nc23)cc1OC.Cl (some centres undefined) |  |  |  | 39 | 64 | 89 |  | >100
CCOC(=O)[C@H](Cc1ccccc1)NC(=O)OC(C)CNc1nc(NCc2ccc(OC)c(OC)c2)c2nc(NCC(C)OC(=O)N[C@@H](Cc3ccccc3)C(=O)OCC)nc(NCc3ccc(OC)c(OC)c3)c2n1 (some centres undefined) | Unstable | Insoluble |  |  |  |  |  | 
